The target of assay [1] is T1, Serine/threonine-protein kinase Sgk2 (Homo sapiens) (UniProt Q9HBY8).
T1 sequence (whole entry): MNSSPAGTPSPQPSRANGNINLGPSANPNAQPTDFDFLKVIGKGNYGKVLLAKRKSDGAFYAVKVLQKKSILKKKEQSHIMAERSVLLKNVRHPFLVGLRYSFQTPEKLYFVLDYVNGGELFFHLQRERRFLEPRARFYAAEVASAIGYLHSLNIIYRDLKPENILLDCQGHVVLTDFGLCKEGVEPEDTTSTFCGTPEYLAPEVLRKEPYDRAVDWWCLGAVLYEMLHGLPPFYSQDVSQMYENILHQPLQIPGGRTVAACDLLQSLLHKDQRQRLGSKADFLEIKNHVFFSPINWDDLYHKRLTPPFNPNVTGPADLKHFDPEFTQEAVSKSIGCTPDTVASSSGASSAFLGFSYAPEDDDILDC
As to the kind of experiment: Inhibition of SGK2 at 10 uM by luciferase assay. The essentials: (§1)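 Cell-free split-luciferase competitive binding assay. Cfluc-kinase fusion mRNA was co-translated with Fos-Nfluc mRNA in rabbit reticulocyte lysate at 30 °C for 90 min, frozen at −80 °C overnight and thawed on ice. Lysate held tracer 2 at 120 nM final and inhibitor at 10 μM final (DMSO), 1 h at room temperature. Luciferin reagent was added and luminescence read (1 s integration), in duplicate.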

The target in assay [2] is T2, Serine/threonine-protein kinase Sgk3 (Homo sapiens) (UniProt Q96BR1).
T2 sequence (whole entry): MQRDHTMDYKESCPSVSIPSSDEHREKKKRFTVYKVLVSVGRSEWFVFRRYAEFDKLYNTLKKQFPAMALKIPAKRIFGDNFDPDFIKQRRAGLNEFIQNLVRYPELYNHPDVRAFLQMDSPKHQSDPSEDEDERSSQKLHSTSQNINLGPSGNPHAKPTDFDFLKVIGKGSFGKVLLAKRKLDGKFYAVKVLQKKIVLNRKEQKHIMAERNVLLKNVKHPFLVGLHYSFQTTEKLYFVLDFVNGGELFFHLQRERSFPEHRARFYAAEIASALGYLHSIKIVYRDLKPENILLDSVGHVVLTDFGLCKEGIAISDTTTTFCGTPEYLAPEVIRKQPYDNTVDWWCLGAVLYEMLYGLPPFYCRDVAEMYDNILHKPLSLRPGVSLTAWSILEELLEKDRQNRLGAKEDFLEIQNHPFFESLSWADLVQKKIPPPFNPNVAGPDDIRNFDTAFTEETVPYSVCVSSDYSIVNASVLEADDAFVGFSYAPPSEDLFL
Description: Inhibition of SGK3 at 10 uM by luciferase assay. The essentials:
as §1

For assay [3], the target named is Aurora kinase B (Homo sapiens) (UniProt Q96GD4). As to the kind of experiment: Inhibition of Aurora kinase B at 10 uM by luciferase assay. The essentials:
as §1

Assay [4] addresses T3, Protein kinase C epsilon type (Homo sapiens) (UniProt Q02156).
T3 sequence (whole entry): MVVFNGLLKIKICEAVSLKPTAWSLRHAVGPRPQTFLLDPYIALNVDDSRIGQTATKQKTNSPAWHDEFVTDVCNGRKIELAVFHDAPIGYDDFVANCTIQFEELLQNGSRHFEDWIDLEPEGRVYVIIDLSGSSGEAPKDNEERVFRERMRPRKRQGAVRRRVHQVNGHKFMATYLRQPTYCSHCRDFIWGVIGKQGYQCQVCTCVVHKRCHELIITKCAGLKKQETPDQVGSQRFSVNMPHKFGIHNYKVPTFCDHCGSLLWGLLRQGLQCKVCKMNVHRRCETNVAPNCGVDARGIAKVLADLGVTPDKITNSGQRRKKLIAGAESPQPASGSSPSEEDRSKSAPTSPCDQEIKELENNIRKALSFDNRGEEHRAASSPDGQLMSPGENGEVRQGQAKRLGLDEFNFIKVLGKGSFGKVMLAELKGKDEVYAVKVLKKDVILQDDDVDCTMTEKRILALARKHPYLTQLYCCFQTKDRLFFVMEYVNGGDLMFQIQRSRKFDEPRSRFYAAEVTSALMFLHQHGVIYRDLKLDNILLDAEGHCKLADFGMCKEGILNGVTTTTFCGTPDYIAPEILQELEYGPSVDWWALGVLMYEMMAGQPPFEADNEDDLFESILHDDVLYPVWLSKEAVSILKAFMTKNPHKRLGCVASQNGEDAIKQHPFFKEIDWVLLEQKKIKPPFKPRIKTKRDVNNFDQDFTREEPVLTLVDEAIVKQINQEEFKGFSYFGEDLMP
Description: Inhibition of Protein kinase C epsilon type at 10 uM by luciferase assay. An outline of the steps:
(§2)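 Cell-free split-firefly-luciferase competitive binding assay: Cfluc-kinase fusion mRNA co-translated with Fos-Nfluc mRNA in rabbit reticulocyte lysate, 30 °C for 90 min, then frozen at −80 °C and thawed on ice. Luminescence read after luciferin reagent, in duplicate. Percent inhibition = 1 − (background-subtracted signal ÷ DMSO positive control).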

Assay [5] concerns the target Protein kinase C eta type (Homo sapiens) (UniProt P24723). Description: Inhibition of Protein kinase C eta type at 10 uM by luciferase assay. The essentials: as §1
Assay [6] concerns the target Protein kinase C theta type (Homo sapiens) (UniProt Q04759). Description: Inhibition of Protein kinase C theta type at 10 uM by luciferase assay. The essentials:
as §1

Assay [7] addresses T4, cAMP-dependent protein kinase catalytic subunit PRKX (Homo sapiens) (UniProt P51817).
T4 sequence (whole entry): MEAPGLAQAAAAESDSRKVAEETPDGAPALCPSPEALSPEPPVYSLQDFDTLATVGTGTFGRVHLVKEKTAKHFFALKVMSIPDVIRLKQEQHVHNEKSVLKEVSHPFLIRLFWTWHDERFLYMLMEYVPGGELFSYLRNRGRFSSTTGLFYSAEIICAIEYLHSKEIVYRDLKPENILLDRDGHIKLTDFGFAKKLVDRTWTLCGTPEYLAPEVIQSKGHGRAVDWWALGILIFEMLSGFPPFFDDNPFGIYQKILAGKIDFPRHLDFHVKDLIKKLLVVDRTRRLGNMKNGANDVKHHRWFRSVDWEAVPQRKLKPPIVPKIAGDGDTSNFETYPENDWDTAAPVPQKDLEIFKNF
Description: Inhibition of PRKX at 10 uM by luciferase assay. The essentials:
as §1

The nature of assay [8]: Inhibition of Protein kinase A at 10 uM by luciferase assay. The essentials:
as §1

In assay [9] the target is T5, Aurora kinase C (Homo sapiens) (UniProt Q9UQB9).
T5 sequence (whole entry): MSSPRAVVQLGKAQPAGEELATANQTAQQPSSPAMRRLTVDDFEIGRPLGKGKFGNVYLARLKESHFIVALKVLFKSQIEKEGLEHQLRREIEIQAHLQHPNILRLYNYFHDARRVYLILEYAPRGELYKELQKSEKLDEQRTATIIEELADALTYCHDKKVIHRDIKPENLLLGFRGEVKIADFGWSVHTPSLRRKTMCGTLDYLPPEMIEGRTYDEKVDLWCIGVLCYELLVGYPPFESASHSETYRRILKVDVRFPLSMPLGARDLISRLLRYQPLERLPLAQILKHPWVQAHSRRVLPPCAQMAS
Description: Inhibition of Aurora kinase C at 10 uM by luciferase assay. The essentials: as §1

Assay [10] concerns the target Serine/threonine-protein kinase 32B (Homo sapiens) (UniProt Q9NY57). As to the kind of experiment: Inhibition of STK32B at 10 uM by luciferase assay. The essentials:
as §1

Assay [11] has as its target T6, Myotonin-protein kinase (Homo sapiens) (UniProt Q09013).
T6 sequence (whole entry): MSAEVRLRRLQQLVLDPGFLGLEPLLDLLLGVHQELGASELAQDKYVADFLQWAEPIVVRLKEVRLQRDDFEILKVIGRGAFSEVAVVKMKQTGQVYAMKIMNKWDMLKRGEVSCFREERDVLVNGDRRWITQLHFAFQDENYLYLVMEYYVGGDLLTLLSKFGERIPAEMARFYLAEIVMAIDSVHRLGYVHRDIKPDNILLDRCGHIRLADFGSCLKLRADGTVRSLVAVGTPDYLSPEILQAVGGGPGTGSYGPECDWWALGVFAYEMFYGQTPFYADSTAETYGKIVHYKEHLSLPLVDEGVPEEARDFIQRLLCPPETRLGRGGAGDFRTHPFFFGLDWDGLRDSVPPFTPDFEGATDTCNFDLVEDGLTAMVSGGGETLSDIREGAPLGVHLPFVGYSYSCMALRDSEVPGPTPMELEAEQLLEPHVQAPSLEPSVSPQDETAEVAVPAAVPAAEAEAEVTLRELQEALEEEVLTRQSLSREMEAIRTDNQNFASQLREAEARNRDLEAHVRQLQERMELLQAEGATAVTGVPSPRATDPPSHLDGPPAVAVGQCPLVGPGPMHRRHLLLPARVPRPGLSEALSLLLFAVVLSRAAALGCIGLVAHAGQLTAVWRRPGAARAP
As to the kind of experiment: Inhibition of DMPK at 10 uM by luciferase assay. The essentials: as §1

Assay [12] concerns the target Protein kinase C gamma type (Homo sapiens) (UniProt P05129). Description: Inhibition of Protein kinase C gamma type at 10 uM by luciferase assay. The essentials:
as §2

Assay [13] addresses Protein kinase C delta type (Homo sapiens) (UniProt Q05655). Description: Inhibition of Protein kinase C delta type at 10 uM by luciferase assay. The essentials: as §2
Assay [14] has as its target RAC-alpha serine/threonine-protein kinase (Homo sapiens) (UniProt P31749). Description: Inhibition of AKT1 at 10 uM by luciferase assay. The essentials:
as §2

For assay [15], the target named is RAC-beta serine/threonine-protein kinase (Homo sapiens) (UniProt P31751). Description: Inhibition of AKT2 at 10 uM by luciferase assay. An outline of the steps:
as §2

The target in assay [16] is RAC-gamma serine/threonine-protein kinase (Homo sapiens) (UniProt Q9Y243). Description: Inhibition of AKT3 at 10 uM by luciferase assay. An outline of the steps: as §2

Each structure is given as a SMILES string. Activity calls are given as the source filed them. The calls are words filed in the database; no cut-off is given here.

Chain of Protein kinase C eta type (Homo sapiens) (P24723 whole entry): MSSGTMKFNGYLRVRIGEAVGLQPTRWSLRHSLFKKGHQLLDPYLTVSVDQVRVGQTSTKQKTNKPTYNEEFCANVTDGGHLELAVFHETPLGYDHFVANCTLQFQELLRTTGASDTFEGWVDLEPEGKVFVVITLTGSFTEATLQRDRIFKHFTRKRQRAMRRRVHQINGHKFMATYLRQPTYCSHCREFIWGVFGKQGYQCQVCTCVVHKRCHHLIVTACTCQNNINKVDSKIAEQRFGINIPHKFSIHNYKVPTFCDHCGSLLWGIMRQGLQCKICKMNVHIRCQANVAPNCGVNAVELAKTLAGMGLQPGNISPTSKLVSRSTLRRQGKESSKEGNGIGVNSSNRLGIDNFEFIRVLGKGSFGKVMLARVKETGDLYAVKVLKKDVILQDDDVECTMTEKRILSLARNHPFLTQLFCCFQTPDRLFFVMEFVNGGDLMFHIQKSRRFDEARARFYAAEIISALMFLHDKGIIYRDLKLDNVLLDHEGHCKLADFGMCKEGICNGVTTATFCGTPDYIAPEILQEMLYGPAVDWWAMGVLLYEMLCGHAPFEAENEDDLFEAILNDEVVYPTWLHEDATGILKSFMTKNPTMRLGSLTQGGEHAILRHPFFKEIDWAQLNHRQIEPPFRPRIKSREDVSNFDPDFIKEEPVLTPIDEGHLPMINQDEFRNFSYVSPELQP
Chain of Aurora kinase B (Homo sapiens) (Q96GD4 whole entry): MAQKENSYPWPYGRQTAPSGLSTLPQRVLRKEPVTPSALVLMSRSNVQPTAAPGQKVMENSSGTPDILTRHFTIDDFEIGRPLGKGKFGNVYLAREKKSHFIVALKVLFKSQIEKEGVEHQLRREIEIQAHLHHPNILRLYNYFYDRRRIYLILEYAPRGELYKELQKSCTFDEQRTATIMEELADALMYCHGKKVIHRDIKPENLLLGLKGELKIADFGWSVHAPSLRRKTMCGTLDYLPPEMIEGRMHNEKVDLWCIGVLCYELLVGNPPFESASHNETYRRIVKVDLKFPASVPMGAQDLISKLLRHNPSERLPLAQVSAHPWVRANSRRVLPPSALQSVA
Chain of Serine/threonine-protein kinase 32B (Homo sapiens) (Q9NY57 whole entry): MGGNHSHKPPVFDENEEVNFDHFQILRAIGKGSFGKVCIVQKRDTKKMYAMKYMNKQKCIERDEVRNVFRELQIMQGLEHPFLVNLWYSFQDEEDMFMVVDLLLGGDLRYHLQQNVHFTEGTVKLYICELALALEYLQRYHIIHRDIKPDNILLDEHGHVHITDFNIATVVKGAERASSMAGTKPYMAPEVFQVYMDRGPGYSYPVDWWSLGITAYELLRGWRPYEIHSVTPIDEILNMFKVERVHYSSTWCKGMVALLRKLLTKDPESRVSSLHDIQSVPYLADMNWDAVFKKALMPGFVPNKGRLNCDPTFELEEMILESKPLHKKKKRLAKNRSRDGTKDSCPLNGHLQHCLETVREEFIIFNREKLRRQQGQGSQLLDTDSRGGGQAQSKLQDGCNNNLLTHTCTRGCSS
Chain of Protein kinase C theta type (Homo sapiens) (Q04759 whole entry, looked up): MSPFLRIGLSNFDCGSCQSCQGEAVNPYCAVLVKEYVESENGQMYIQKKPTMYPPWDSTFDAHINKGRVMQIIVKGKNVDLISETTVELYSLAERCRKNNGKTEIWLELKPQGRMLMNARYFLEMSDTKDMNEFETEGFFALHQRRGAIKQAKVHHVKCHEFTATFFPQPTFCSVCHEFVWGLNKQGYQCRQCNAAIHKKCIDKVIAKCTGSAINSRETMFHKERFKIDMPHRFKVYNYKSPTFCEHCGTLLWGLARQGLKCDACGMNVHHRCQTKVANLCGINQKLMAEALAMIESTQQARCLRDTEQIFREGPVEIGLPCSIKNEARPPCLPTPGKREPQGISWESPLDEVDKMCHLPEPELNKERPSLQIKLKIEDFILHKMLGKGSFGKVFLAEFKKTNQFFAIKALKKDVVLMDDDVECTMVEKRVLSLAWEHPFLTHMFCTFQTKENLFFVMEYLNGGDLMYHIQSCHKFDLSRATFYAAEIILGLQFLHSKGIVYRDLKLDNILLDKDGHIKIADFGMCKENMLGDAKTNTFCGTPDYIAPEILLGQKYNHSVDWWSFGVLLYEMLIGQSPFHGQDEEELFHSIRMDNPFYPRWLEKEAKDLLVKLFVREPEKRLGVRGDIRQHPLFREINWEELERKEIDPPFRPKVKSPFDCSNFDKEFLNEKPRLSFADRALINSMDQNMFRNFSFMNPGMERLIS
Chain of RAC-alpha serine/threonine-protein kinase (Homo sapiens) (P31749 whole entry): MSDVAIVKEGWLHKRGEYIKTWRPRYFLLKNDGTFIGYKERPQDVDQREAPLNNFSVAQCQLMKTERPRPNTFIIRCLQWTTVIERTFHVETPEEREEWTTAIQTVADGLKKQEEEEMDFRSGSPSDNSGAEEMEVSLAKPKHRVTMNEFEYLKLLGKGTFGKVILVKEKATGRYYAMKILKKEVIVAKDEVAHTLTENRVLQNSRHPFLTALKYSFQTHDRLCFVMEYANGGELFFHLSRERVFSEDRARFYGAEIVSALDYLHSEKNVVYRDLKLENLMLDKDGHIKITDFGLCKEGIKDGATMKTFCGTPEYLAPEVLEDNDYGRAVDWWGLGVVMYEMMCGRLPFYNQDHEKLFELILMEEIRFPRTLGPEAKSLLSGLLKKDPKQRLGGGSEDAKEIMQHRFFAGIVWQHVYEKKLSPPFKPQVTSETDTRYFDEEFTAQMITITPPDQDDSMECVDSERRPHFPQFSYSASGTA
Chain of RAC-gamma serine/threonine-protein kinase (Homo sapiens) (Q9Y243 whole entry): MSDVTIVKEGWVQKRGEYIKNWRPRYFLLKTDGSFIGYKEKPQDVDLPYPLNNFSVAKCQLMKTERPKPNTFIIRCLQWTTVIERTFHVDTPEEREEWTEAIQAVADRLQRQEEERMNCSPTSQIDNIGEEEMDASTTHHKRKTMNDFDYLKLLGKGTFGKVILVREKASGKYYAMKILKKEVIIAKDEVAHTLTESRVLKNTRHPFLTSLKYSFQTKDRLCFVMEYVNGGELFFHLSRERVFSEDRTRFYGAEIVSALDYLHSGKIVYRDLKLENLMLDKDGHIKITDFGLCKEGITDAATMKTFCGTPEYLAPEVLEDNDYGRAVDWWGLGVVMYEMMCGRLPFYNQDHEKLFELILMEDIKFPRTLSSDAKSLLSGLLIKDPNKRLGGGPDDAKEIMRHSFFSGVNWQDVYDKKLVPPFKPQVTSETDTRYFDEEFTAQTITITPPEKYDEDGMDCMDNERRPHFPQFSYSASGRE
Chain of Protein kinase C delta type (Homo sapiens) (Q05655 whole entry, looked up): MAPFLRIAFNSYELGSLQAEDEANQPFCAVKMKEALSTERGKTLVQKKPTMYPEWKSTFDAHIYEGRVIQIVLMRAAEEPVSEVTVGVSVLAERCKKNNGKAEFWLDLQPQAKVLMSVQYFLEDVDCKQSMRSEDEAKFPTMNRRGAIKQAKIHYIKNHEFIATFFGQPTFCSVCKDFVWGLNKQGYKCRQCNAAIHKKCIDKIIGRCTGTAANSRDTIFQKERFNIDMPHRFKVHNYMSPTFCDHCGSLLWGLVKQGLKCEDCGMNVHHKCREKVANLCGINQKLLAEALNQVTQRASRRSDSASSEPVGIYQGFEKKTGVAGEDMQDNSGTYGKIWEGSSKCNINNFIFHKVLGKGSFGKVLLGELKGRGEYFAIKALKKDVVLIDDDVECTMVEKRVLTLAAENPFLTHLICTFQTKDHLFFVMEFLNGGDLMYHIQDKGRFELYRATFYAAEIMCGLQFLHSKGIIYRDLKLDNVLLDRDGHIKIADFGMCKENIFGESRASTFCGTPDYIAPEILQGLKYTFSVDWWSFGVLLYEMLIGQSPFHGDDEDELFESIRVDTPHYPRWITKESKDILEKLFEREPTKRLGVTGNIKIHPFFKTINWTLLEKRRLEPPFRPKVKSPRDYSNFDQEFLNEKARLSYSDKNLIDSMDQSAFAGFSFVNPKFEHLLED
Chain of RAC-beta serine/threonine-protein kinase (Homo sapiens) (P31751 whole entry): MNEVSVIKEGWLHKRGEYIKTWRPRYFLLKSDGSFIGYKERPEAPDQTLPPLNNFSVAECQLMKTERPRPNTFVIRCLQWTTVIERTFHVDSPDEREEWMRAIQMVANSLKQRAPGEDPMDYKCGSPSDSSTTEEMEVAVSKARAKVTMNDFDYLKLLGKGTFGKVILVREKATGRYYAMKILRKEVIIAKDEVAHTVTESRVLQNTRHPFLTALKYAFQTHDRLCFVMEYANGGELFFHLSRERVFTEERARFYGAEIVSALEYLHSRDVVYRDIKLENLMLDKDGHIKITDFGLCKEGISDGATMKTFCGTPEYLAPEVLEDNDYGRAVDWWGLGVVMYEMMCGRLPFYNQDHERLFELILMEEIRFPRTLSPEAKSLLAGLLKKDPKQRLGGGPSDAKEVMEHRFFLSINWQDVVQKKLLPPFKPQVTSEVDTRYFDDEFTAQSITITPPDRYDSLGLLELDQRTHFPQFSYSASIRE

The term inhibition denotes the percentage by which the read-out fell short of the control. As for `O=C(c1ccc(Nc2nccc(-c3cc4ccccc4s3)n2)cc1)N1CCC(N2CCCC2)CC1`, the inhibition was > 60% in assay [1]; > 60% in [2]; > 29% in assay [3]; > 29% in assay [4]; 83% in [5]; > 29% in assay [6]. For the same molecule, in [7], the inhibition is > 29%.
Take `C[C@@H](N)[C@H]1CC[C@H](C(=O)Nc2ccncc2)CC1`: the inhibition entry in assay [7] is “Active”.
Take `O=S(=O)(NCCNC/C=C/c1ccc(Br)cc1)c1cccc2cnccc12`: the inhibition in [1] is 20%; in [2], 20%; in assay [8] it was > 65%; in assay [5], 20%; in assay [6], 20%; in [7] it was > 65%.
As to `Cc1[nH]c(/C=C2\C(=O)Nc3ccc(S(=O)(=O)Cc4c(Cl)cccc4Cl)cc32)c(C)c1C(=O)N1CCC[C@@H]1CN1CCCC1`, the inhibition in assay [3] and in [9] was > 25% in each case.
On to `COc1cc2ncn(-c3cc(OCc4ccccc4C(F)(F)F)c(C(N)=O)s3)c2cc1OC`, for which the inhibition in [3] and in assay [9] was > 25% throughout.
With `CO[C@@H]1[C@H](N(C)C(=O)c2ccccc2)C[C@H]2O[C@]1(C)n1c3ccccc3c3c4c(c5c6ccccc6n2c5c31)C(=O)NC4`, in [10], the inhibition result was “Active”.
Regarding `COc1cc2c(Nc3ccc(NC(=O)c4ccccc4)cc3)ncnc2cc1OCCCN1CCOCC1`, the inhibition in [3] and in [9] was > 50% each time.
For `O=C1NC(=O)c2cc(Nc3ccc(F)cc3)c(Nc3ccc(F)cc3)cc21`, the figures for the inhibition in assay [11] and in [12] were 30% and 22%, respectively.
For the molecule `O=C1NC(=O)c2c1c1c3ccccc3n3c1c1c2c2ccccc2n1C1CCC3O1`, in assay [1], the inhibition was > 60%.
On to `Cn1cc(C2=C(c3cn(CCCSC(=N)N)c4ccccc34)C(=O)NC2=O)c2ccccc21`, for which the inhibition in assay [13], in assay [4], in [12], in [5] and in assay [6] was 47% in each case.
In the case of `O=S(=O)(c1cccc2c(O)nccc12)N1CCCNCC1`, the inhibition result in assay [7] is “Active”.
Consider `NC(=O)Nc1sc(-c2ccc(F)cc2)cc1C(N)=O`, for which the inhibition in [3] and in assay [9] was > 25% each time. Besides, the inhibition entry in assay [5] was “Active”.
Regarding `O=S(=O)(c1cccc2cnccc12)N1CCCNCC1`, the inhibition entry in assay [8] and in assay [7] was “Active” each time.
On to `CN(C)CCCn1cc(C2=C(c3c[nH]c4ccccc34)C(=O)NC2=O)c2ccccc21`, for which the inhibition result in assay [12], in assay [5] and in [6] was “inactive” each time.
With `O=C1NC(=O)c2c1c1c3ccccc3[nH]c1c1[nH]c3ccccc3c21`, the inhibition entry in assay [14], in assay [15], in assay [16], in assay [13], in assay [4] and in assay [12] was “inactive” each time.
With `O=S(=O)(c1cccc2c(Cl)cccc12)N1CCCNCC1`, the inhibition entry in assay [7] was “inactive”.
As to `Cc1ccc(-c2nn(C(C)(C)C)c3ncnc(N)c23)cc1`, the inhibition in assay [10] was > 40%; in assay [11] it was 32%; in [8], 19%.
Turning to `Fc1ccc(Cl)cc1-c1nc(Nc2ccncc2)c2nccnc2n1`, the inhibition in assay [14], in assay [15], in assay [16], in assay [4], in [5] and in [6] was > 25% in each case.
For `CC(C)(C)n1nc(-c2ccc(Cl)cc2)c2c(N)ncnc21`, the figures for the inhibition in [10], in [11] and in assay [8] were > 40%, 32% and 19%, respectively.
